Test results from paper PMC5378063 (Medicinal chemistry (Shariqah (United Arab Emirates)), 2009).
In brackets after ≈: the same amount, converted by molar mass.

Tests used:
M.tuberculosis H37Rv = assay: MIC, agar dilution method; assay type: cell-based, Mycobacterium tuberculosis
[1] = system: M.tuberculosis H37Rv RFPr; assay: MIC, agar dilution method; assay type: cell-based, Mycobacterium tuberculosis
M.bovis BCG Tokyo = assay: MIC, agar dilution method; assay type: cell-based
M.avium Flamingo = assay: MIC, agar dilution method; assay type: cell-based
[2] = system: M.intracellulare ATCC15984; assay: MIC, agar dilution method; assay type: cell-based
[3] = system: M.tuberculosis H37Rv INHr; assay: MIC, agar dilution method; assay type: cell-based, Mycobacterium tuberculosis
M.aurum = assay: MIC, agar dilution method; assay type: cell-based
M.fortuitum NIHJ1615 = assay: MIC, agar dilution method; assay type: cell-based
M.smegmatis Takeo = assay: MIC, agar dilution method; assay type: cell-based
nonreplicating Mtb = assay: Killing of nonreplicating bacteria, Wayne low oxygen model; assay type: cell-based, Mycobacterium tuberculosis
Method in brief: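 Aerobic preculture diluted 100-fold into tubes sealed with rubber septa, degassed with N₂ and held anaerobically for 24 days, into nonreplicating phase 2 of a modified Wayne model. Test compound in degassed solution was added and incubation continued for 96 h. Suspensions were then diluted and plated, grown aerobically at 37 °C, and colonies counted.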

bacterial growth = assay: In vitro rescue studies with vitamin K supplementation; assay type: cell-based; conditions: 22a ~2μM; vitamin K even at 400 μM
DosS or DosR = assay: DosS/DosR upregulation; assay type: cell-based, Mycobacterium tuberculosis; conditions: unpublished data
[4] = Mycobacterium tuberculosis, H37RV
[5] = Mycobacterium tuberculosis variant bovis BCG, BCG
[6] = Mycobacterium intracellulare, ATCC15984
[7] = 10 μg/mL, 96 h exposure after 24 days anaerobic

CO[C@H]1/C=C/O[C@@]2(C)Oc3c(C)c(O)c4c(O)c(c(/C=N/N5CCN(C)CC5)c(O)c4c3C2=O)NC(=O)/C(C)=C\C=C\[C@H](C)[C@H](O)[C@@H](C)[C@@H](O)[C@@H](C)[C@H](OC(C)=O)[C@@H]1C [RFP, rifampicin]
MIC (M.tuberculosis H37Rv; [4]): 0.2 µg/mL (≈ 0.243 µM)
MIC [1, 4]: > 25 µg/mL
MIC (M.bovis BCG Tokyo; [5]): 0.1 µg/mL (≈ 0.122 µM)
MIC (M.avium Flamingo; Mycobacterium avium): 3.1 µg/mL (≈ 3.77 µM)
MIC [2, 6]: 3.1 µg/mL (≈ 3.77 µM)

C=CCN(C)CCCCCCCCOc1ccc(C(=O)c2ccc(Cl)cc2)c(O)c1 [22a, allylaminomethanone-A]
MIC (M.tuberculosis H37Rv; M.tuberculosis H37Rv, agar dilution): 1.0 µg/mL (≈ 2.33 µM)
MIC ([3]; M.tuberculosis H37Rv INHr, agar dilution): 1.5 µg/mL (≈ 3.49 µM)
MIC ([1]; M.tuberculosis H37Rv RFPr, agar dilution): 1.5 µg/mL (≈ 3.49 µM)
MIC (M.bovis BCG Tokyo; M.bovis BCG Tokyo, agar dilution): 3.1 µg/mL (≈ 7.21 µM)
MIC (M.avium Flamingo; M.avium Flamingo, agar dilution): 6.3 µg/mL (≈ 14.7 µM)
MIC ([2]; M.intracellulare ATCC15984, agar dilution): 6.3 µg/mL (≈ 14.7 µM)
MIC (M.aurum): 6.3 µg/mL (≈ 14.7 µM)
MIC (M.fortuitum NIHJ1615): 12.5 µg/mL (≈ 29.1 µM)
MIC (M.smegmatis Takeo): 12.5 µg/mL (≈ 29.1 µM)
more effective in killing nonreplicating bacteria than ethambutol (nonreplicating Mtb; [7]): 320 fold
more effective in killing nonreplicating bacteria than isoniazid (nonreplicating Mtb; [7]): 180 fold
more effective in killing nonreplicating bacteria than rifampicin (nonreplicating Mtb; [7]): 3 fold
colonies after treatment of nonreplicating Mtb (nonreplicating Mtb; 50 μg/mL, 96 h exposure): no countable colonies
rescue of bacterial growth by supplementation with vitamin K (bacterial growth): not completely rescued
upregulation of DosS or DosR (DosS or DosR): did not upregulate

NNC(=O)c1ccncc1 [INH, isoniazid]
MIC (M.tuberculosis H37Rv; [4]): 0.1 µg/mL (≈ 0.729 µM)
MIC [3, 4]: > 25 µg/mL
MIC [1, 4]: 0.05 µg/mL (≈ 0.365 µM)
MIC (M.bovis BCG Tokyo; [5]): 0.1 µg/mL (≈ 0.729 µM)
MIC (M.avium Flamingo; Mycobacterium avium): > 25 µg/mL
MIC [2, 6]: 12.5 µg/mL (≈ 91.1 µM)
